We go through 24 compounds from ChEMBL document CHEMBL2177027, “Exploring the directionality of 5-substitutions in a new series of 5-alkylaminopyrazolo[4,3-e]1,2,4-triazolo[1,5-c]pyrimidine as a strategy to design novel human a(3) adenosine receptor antagonists” (J Med Chem, 2012).

Assay [1] is described as follows: Selectivity ratio of Ki for human adenosine A2A receptor expressed in CHO cell membrane to Ki for human adenosine A3 receptor expressed in CHO cell membrane. The assay is classed as cell-based.
The target in assay [2] is T1, Adenosine receptor A1 (Homo sapiens, UniProt P30542).
T1 sequence (P30542 whole entry): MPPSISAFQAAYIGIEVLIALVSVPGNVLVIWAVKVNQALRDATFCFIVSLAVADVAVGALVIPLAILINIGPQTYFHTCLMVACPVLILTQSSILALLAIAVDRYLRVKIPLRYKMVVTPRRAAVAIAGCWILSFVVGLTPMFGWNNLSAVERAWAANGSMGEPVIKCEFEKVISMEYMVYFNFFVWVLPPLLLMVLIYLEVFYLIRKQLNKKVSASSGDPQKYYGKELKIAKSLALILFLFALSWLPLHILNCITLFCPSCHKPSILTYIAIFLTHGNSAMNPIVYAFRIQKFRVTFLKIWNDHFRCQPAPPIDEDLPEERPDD
Description: Displacement of [3H]CCPA from human adenosine A1 receptor expressed in CHO cell membrane. It counts as cell membranes. In outline:
(§1)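 CHO cells stably transfected with the human receptor subtype. Membranes were prepared by a 1000g spin to clear fragments and nuclei, then pelleted from the supernatant at 100 000g. Pellet was resuspended in the respective binding buffer, frozen in liquid nitrogen and stored until radioligand competition binding.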
(In general: Loss of bound radioactivity is the signal in a displacement assay; it reports binding, not function.)

The target in assay [3] is Adenosine receptor A2a (Homo sapiens, UniProt P29274). Description: Displacement of [3H]NECA from human adenosine A2A receptor expressed in CHO cell membrane. The assay is classed as cell membranes. In outline:
as §1

In assay [4] the target is Adenosine receptors; A1 & A3 (Homo sapiens) (UniProt P30542+P0DMS8). Kind of assay: Selectivity ratio of Ki for human adenosine A1 receptor expressed in CHO cell membrane to Ki for human adenosine A3 receptor expressed in CHO cell membrane. It counts as cell-based.
The nature of assay [5]: Selectivity ratio of Ki for human adenosine A1 receptor expressed in CHO cell membrane to Ki for human adenosine A2A receptor expressed in CHO cell membrane. The assay is classed as cell-based.
The target in assay [6] is T2, Adenosine receptor A3 (Homo sapiens, UniProt P0DMS8).
T2 sequence (P0DMS8 whole entry): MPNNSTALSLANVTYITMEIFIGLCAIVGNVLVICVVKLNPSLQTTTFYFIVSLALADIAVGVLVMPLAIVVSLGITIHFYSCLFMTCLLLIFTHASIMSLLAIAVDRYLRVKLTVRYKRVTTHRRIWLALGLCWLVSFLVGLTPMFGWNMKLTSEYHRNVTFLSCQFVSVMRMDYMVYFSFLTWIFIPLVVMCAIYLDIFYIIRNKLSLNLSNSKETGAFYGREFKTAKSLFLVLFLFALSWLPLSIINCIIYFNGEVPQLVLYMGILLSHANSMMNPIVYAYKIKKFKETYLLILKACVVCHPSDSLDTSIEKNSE
Kind of assay: Displacement of [3H]NECA from human adenosine A3 receptor expressed in CHO cell membrane. It counts as cell membranes. In outline:
as §1

The target in assay [7] is T3, Adenosine receptor A2b (Homo sapiens, UniProt P29275).
T3 sequence (P29275 whole entry): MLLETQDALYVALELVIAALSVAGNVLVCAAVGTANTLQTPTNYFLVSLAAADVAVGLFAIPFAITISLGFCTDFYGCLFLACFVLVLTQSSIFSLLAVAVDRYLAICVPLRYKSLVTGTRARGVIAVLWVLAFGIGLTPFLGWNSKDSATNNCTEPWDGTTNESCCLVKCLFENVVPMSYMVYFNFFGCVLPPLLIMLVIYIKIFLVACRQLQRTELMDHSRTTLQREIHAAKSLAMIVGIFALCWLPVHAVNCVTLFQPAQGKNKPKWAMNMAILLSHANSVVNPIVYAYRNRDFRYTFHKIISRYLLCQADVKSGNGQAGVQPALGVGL
Kind of assay: Antagonist activity at human adenosine A2B receptor expressed in CHO cells assessed as NECA-induced adenylate cyclase activity. It counts as functional, cell-based. Summed up:
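Membranes from stably transfected CHO cells made with a single high-speed spin of the homogenate. Incubated 20 min with about 150 000 cpm [α-³²P]ATP in mixture lacking EDTA and NaCl. IC50 taken from concentration-dependent inhibition of NECA-stimulated adenylyl cyclase using Hill equation.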

Chain of Adenosine receptor A2a (P29274 whole entry): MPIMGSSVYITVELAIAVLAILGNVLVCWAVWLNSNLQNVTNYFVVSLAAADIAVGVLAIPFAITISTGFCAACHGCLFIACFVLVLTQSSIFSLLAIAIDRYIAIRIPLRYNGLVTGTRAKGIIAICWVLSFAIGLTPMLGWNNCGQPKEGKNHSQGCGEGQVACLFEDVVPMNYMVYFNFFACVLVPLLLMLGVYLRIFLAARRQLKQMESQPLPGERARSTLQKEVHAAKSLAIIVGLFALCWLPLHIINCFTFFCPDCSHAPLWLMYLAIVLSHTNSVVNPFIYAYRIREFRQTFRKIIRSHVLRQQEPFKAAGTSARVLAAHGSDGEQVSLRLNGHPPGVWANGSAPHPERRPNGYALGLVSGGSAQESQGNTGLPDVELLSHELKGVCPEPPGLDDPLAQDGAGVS

One may read the Ki as a dissociation constant, usually derived from enzyme kinetics or from competition with a known ligand. In the case of `Cn1cc2c(nc(NCc3ccc(C(F)(F)F)cc3)n3nc(-c4ccco4)nc23)n1`, the Ratio Ki in assay [1] is 16.4; in assay [4], 82.5; in assay [5], 5.02. Also, the Ki is 1230 nM in assay [2], 245 nM in assay [3], 14.9 nM in assay [6] and above 3000 nM in assay [7].

Turning to `CCCCCC(C)Nc1nc2nn(C)cc2c2nc(-c3ccco3)nn12` (stereo not given), the Ratio Ki in assay [1] was determined as 51.7; in assay [4] it was 28.8; in assay [5], 0.56. Also, the inhibition constant (Ki) in assay [2] was 248 nM; in assay [3], 446 nM; in assay [6], 8.62 nM; in assay [7], 7660 nM.

With `Cn1cc2c(nc(NCCO)n3nc(-c4ccco4)nc23)n1`, the Ratio Ki in assay [1] worked out at 0.51; in assay [4] it was 2.1; in assay [5] it was 4.13. The Ki in assay [2] came to 649 nM; in assay [3], 157 nM; in assay [6] it was 309 nM; in assay [7], 7470 nM.

In the case of `Cn1cc2c(nc(Cl)n3nc(-c4ccco4)nc23)n1`, the Ratio Ki in assay [1] was found to be 81.5; in assay [4], 17.9; in assay [5] it was 0.22. The Ki in assay [2] was 6560 nM; in assay [3] it was 29900 nM; in assay [6], 367 nM; in assay [7] it was above 10000 nM.

With `Cn1cc2c(nc(NCCCCCO)n3nc(-c4ccco4)nc23)n1`, the Ratio Ki in assay [1] turned out to be 0.91; in assay [4], 3.86; in assay [5], 4.23. Also, the inhibition constant Ki in assay [2] is 525 nM; in assay [3] it was 124 nM; in assay [6], 136 nM; in assay [7], above 10000 nM.

As to `Cn1cc2c(nc(N3CCCC3)n3nc(-c4ccco4)nc23)n1`, the values for the Ratio Ki in assay [1], in assay [4] and in assay [5] were 3.72, 9.24 and 2.48, respectively. Moreover, the Ki is 328 nM in assay [2], 132 nM in assay [3], 35.5 nM in assay [6] and above 10000 nM in assay [7].

As to `CNc1nc2nn(C)cc2c2nc(-c3ccco3)nn12`, the Ratio Ki in assay [1] was 5.8; in assay [4] it was 30.4; in assay [5], 5.24. In addition, the Ki was 1930 nM in assay [2], 368 nM in assay [3], 63.4 nM in assay [6] and 2110 nM in assay [7].

Regarding `Cn1cc2c(nc(NC(C)(C)CC(C)(C)C)n3nc(-c4ccco4)nc23)n1`, the Ratio Ki in assay [1] turned out to be 24.8; in assay [4], 7.55; in assay [5], 0.3. For the same compound, the Ki in assay [2] is 982 nM; in assay [3], 3230 nM; in assay [6] it was 130 nM; in assay [7], above 10000 nM.

Take `Cn1cc2c(nc(NC3CCCC3)n3nc(-c4ccco4)nc23)n1`: the results for the Ratio Ki in assay [1], in assay [4] and in assay [5] were 16.9, 10.4 and 0.62, respectively. Besides, the Ki in assay [2] turned out to be 80.1 nM; in assay [3] it was 130 nM; in assay [6], 7.68 nM; in assay [7], 2650 nM.

For `CCNc1nc2nn(C)cc2c2nc(-c3ccco3)nn12`, the Ratio Ki in assay [1] was found to be 4.68; in assay [4], 13.6; in assay [5], 2.9. The Ki in assay [2] was 604 nM; in assay [3] it was 208 nM; in assay [6] it was 44.4 nM; in assay [7] it was 2160 nM.

On to `Cn1cc2c(nc(N3CCCCC3)n3nc(-c4ccco4)nc23)n1`, for which the Ratio Ki in assay [1] came out at 9.24; in assay [4], 56.4; in assay [5], 6.11. The inhibitory constant (Ki) in assay [2] is 2150 nM; in assay [3], 352 nM; in assay [6] it was 38.1 nM; in assay [7], above 10000 nM.

As for `Cn1cc2c(nc(NC3C4CC5CC(C4)CC3C5)n3nc(-c4ccco4)nc23)n1` (stereo not given), the results for the Ratio Ki in assay [1], in assay [4] and in assay [5] were 45.1, 39.9 and 0.88, respectively. Further, the inhibitory constant (Ki) in assay [2] is 750 nM; in assay [3], 848 nM; in assay [6], 18.8 nM; in assay [7] it was above 10000 nM.

Consider `Cn1cc2c(nc(NCCCCO)n3nc(-c4ccco4)nc23)n1`, for which the Ratio Ki in assay [1] stood at 1; in assay [4], 4.13; in assay [5] it was 4.14. Further, the Ki was 1040 nM in assay [2], 251 nM in assay [3], 252 nM in assay [6] and above 10000 nM in assay [7].

Consider `CCC(CO)Nc1nc2nn(C)cc2c2nc(-c3ccco3)nn12` (stereo not given), for which the figures for the Ratio Ki in assay [1], in assay [4] and in assay [5] were 3.29, 3.48 and 1.06, respectively. Moreover, the Ki in assay [2] was 219 nM; in assay [3], 207 nM; in assay [6], 62.9 nM; in assay [7] it was above 10000 nM.

With `Cn1cc2c(nc(NCc3ccc(Cl)cc3)n3nc(-c4ccco4)nc23)n1`, the Ratio Ki turned out to be 37.9 in assay [1], 162 in assay [4] and 4.27 in assay [5]. Moreover, the Ki is 322 nM in assay [2], 75.4 nM in assay [3], 1.99 nM in assay [6] and 2620 nM in assay [7].

`Cn1cc2c(nc(NC(c3ccccc3)c3ccccc3)n3nc(-c4ccco4)nc23)n1`: the Ratio Ki in assay [1] was 1080; in assay [4] it was 204; in assay [5], 0.19. In addition, the Ki was 169 nM in assay [2], 900 nM in assay [3], 0.83 nM in assay [6] and above 10000 nM in assay [7].

On to `CC(C)Nc1nc2nn(C)cc2c2nc(-c3ccco3)nn12`, for which the values for the Ratio Ki in assay [1], in assay [4] and in assay [5] were 11.4, 9.76 and 0.86, respectively. The Ki was 333 nM in assay [2], 389 nM in assay [3], 34.1 nM in assay [6] and 9720 nM in assay [7].

As to `CCOc1nc2nn(C)cc2c2nc(-c3ccco3)nn12`, the Ratio Ki in assay [1] is 33.6; in assay [4], 42.6; in assay [5], 1.27. In addition, the inhibitory constant (Ki) in assay [2] was 7750 nM; in assay [3], 6120 nM; in assay [6], 182 nM; in assay [7] it was above 10000 nM.

As for `CC(CCc1ccccc1)Nc1nc2nn(C)cc2c2nc(-c3ccco3)nn12` (stereo not given), the Ratio Ki in assay [1] was 3.89; in assay [4], 3.52; in assay [5], 0.9. Further, the inhibition constant (Ki) in assay [2] was 133 nM; in assay [3], 147 nM; in assay [6], 37.8 nM; in assay [7], 5260 nM.

As for `CC(O)CNc1nc2nn(C)cc2c2nc(-c3ccco3)nn12` (stereo not given), the Ratio Ki in assay [1] was 0.38; in assay [4], 1.05; in assay [5] it was 2.76. Further, the inhibition constant (Ki) in assay [2] is 375 nM; in assay [3], 136 nM; in assay [6] it was 356 nM; in assay [7], above 3000 nM.

`Cn1cc2c(nc(NCc3ccccc3)n3nc(-c4ccco4)nc23)n1`: the values for the Ratio Ki in assay [1], in assay [4] and in assay [5] were 36.5, 212 and 5.79, respectively. Further, the Ki in assay [2] came out at 527 nM; in assay [3], 91 nM; in assay [6], 2.49 nM; in assay [7] it was 3330 nM.

Turning to `COc1nc2nn(C)cc2c2nc(-c3ccco3)nn12`, the Ratio Ki in assay [1] and in assay [4] was above 36.5 throughout. In addition, the Ki in assay [2] is above 30000 nM; in assay [3], above 30000 nM; in assay [6], 822 nM; in assay [7] it was above 10000 nM.

Consider `Cn1cc2c(n1)[nH]c(=O)n1nc(-c3ccco3)nc21`, for which the Ratio Ki in assay [1] and in assay [4] was above 5.68 throughout. The inhibition constant (Ki) is above 30000 nM in assay [2], above 30000 nM in assay [3], 5280 nM in assay [6] and above 10000 nM in assay [7].

For the compound `Cn1cc2c(nc(NC34CC5CC(CC(C5)C3)C4)n3nc(-c4ccco4)nc23)n1`, the values for the Ratio Ki in assay [1] and in assay [4] were above 794 and 87.6, respectively. Further, the Ki in assay [2] is 3310 nM; in assay [3], above 30000 nM; in assay [6] it was 37.8 nM; in assay [7], above 10000 nM.
